This note sets out measurements from ChEMBL document CHEMBL4257516, “Synthesis and cellular penetration properties of new phosphonium based cationic amphiphilic peptides” (Medchemcomm, 2018).

The source made the active and inactive calls. No cut-off for these calls is given here. Residues, ends and D or L forms follow the SMILES beside them. *: point of attachment. BODIPY(FL) = CC1=CC(C)=[N+]2C1=Cc1ccc(CCC(=O)*)n1[B-]2(F)F; Propyl(3-PMe3+) = C[P+](C)(C)CCC*; CH2CH2P(+)Me3 = C[P+](C)(C)CC*

Data set [1] in a line: Drug uptake in membrane containing structure of human MCF7 cells at 20 uM after 3 hrs by DAPI/rhodamine phalloidin staining-based fluorescence microscopic method. Type of data set: ADME, cell membranes. The settings on record: mcf7, 3 h. The essentials:
(§1)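 MCF7 cells incubated with 20 μM BODIPY-Fl-labelled peptides (label coupled at the N-terminus) using a slightly modified literature protocol. Nuclei counterstained with DAPI and actin cytoskeleton with rhodamine phalloidin. Imaged by fluorescence microscopy; green, blue and red channels merged to localise peptide. Free BODIPY ligand served as control for green signal.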

In a further data set the test system is MCF7. The data set is described as follows: Binding affinity to actin in human MCF7 cells at 20 uM after 3 hrs by DAPI/rhodamine phalloidin staining-based fluorescence microscopic method. Type of data set: cell-based. The gist of the method: as §1
The nature of data set [2]: Drug uptake in nucleus of human MCF7 cells at 20 uM after 3 hrs by DAPI/rhodamine phalloidin staining-based fluorescence microscopic method. The settings on record: mcf7, 3 h. Type of data set: ADME, subcellular. The gist of the method:
(§2)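 Peptides labelled at the N-terminus with BODIPY-Fl; MCF7 cells incubated with 20 μM labelled peptide by a modified literature protocol. Imaged by fluorescence microscopy with DAPI for nuclei and rhodamine phalloidin for cytoskeleton. Green, blue and red images were merged to localise the peptide. Free BODIPY ligand served as a control for green signal.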

A short description of data set [3]: Drug uptake in cytoplasm of human MCF7 cells at 20 uM after 3 hrs by DAPI/rhodamine phalloidin staining-based fluorescence microscopic method. Type of data set: ADME, subcellular. The settings on record: mcf7, 3 h. The essentials:
as §2

Data set [4] is described as follows: Drug uptake in golgi apparatus of human MCF7 cells at 20 uM after 3 hrs by DAPI/rhodamine phalloidin staining-based fluorescence microscopic method. Type of data set: ADME, subcellular. The settings on record: mcf7, 3 h. The gist of the method:
as §2

Data set [5] can be described thus: Hemolytic activity in horse erythrocytes at 512 uM after 1 hr relative to control. Type of data set: ADME, cell-based, Equus caballus, Erythrocyte. The settings on record: read-out: Activity. The essentials:
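Horse erythrocytes exposed to peptides (TFA salts, C-terminal amide, free N-terminus) at 512 μM; haemolysis as percent, triplicate determinations, reported as mean ± SEM.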

A short description of data set [6]: Cytotoxicity against HEK293 cells assessed as cell viability at 512 uM after 24 hrs by Alamar blue assay relative to control. The settings on record: human, read-out: Activity. Type of data set: cell-based. The essentials: (§3)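 HEK 293 cells exposed to peptides (TFA salts, C-terminal amide, free N-terminus) at 256 and 512 μM; viability as percent, run in triplicate, reported as mean ± SEM.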
(In general: Alamar Blue is a resazurin reagent that responds to reducing activity.)

Data set [7] in a line: Cytotoxicity against HEK293 cells assessed as cell viability at 256 uM after 24 hrs by Alamar blue assay relative to control. Type of data set: cell-based. The settings on record: human, read-out: Activity. The gist of the method:
as §3

Another data set relates to Escherichia coli. As to the kind of experiment: Antibacterial activity against extended-spectrum beta-lactamases producing Escherichia coli clinical strain 64771 after overnight incubation by microbroth dilution assay. Type of data set: functional.

In the case of `CC[C@H](C)[C@H](NC(=O)[C@H](Cc1c[nH]c2ccccc12)NC(=O)[C@H](CSCC[P+](C)(C)C)NC(=O)[C@H](Cc1c[nH]c2ccccc12)NC(=O)[C@H](Cc1c[nH]c2ccccc12)NC(=O)[C@H](CSCC[P+](C)(C)C)NC(=O)[C@H](CSCC[P+](C)(C)C)NC(=O)CCc1ccc2n1[B-](F)(F)[N+]1=C(C)C=C(C)C1=C2)C(=O)N[C@@H](CSCC[P+](C)(C)C)C(=O)N[C@@H](Cc1c[nH]c2ccccc12)C(N)=O.O=C([O-])C(F)(F)F.O=C([O-])C(F)(F)F.O=C([O-])C(F)(F)F.O=C([O-])C(F)(F)F` ({BODIPY(FL)}-C(CH2CH2P(+)Me3)C(CH2CH2P(+)Me3)WWC(CH2CH2P(+)Me3)WIC(CH2CH2P(+)Me3)W-NH2), the Drug uptake result in data set [1] is on record as “Active”.

Turning to `CC[C@H](C)[C@H](NC(=O)[C@H](Cc1c[nH]c2ccccc12)NC(=O)[C@H](CSCC[P+](C)(C)C)NC(=O)[C@H](Cc1c[nH]c2ccccc12)NC(=O)[C@H](Cc1c[nH]c2ccccc12)NC(=O)[C@H](CSCCC[P+](C)(C)C)NC(=O)[C@H](CSCC[P+](C)(C)C)NC(=O)CCc1ccc2n1[B-](F)(F)[N+]1=C(C)C=C(C)C1=C2)C(=O)N[C@@H](CSCCC[P+](C)(C)C)C(=O)N[C@@H](Cc1c[nH]c2ccccc12)C(N)=O.O=C([O-])C(F)(F)F.O=C([O-])C(F)(F)F.O=C([O-])C(F)(F)F.O=C([O-])C(F)(F)F` ({BODIPY(FL)}-C(CH2CH2P(+)Me3)C(Propyl(3-PMe3+))WWC(CH2CH2P(+)Me3)WIC(Propyl(3-PMe3+))W-NH2), in the data set on MCF7, the outcome was Active. The Drug uptake result in data set [2] is “Not Active”; in data set [3], “Active”.

For the compound `CC1=CC(C)=[N+]2C1=Cc1ccc(CCC(=O)N[C@@H](CSCC[P+](C)(C)C)C(=O)N[C@@H](Cc3ccccc3)C(=O)N[C@@H](Cc3ccccc3)C(=O)N[C@@H](CSCC[P+](C)(C)C)C(=O)N[C@@H](Cc3ccccc3)C(=O)N[C@@H](Cc3ccccc3)C(=O)N[C@@H](CSCC[P+](C)(C)C)C(=O)N[C@@H](Cc3ccccc3)C(=O)N[C@@H](Cc3ccccc3)C(=O)N[C@@H](CSCC[P+](C)(C)C)C(N)=O)n1[B-]2(F)F.O=C([O-])C(F)(F)F.O=C([O-])C(F)(F)F.O=C([O-])C(F)(F)F.O=C([O-])C(F)(F)F` ({BODIPY(FL)}-C(CH2CH2P(+)Me3)FFC(CH2CH2P(+)Me3)FFC(CH2CH2P(+)Me3)FFC(CH2CH2P(+)Me3)-NH2), the Drug uptake entry in [2] and in data set [4] was “Active” in each case.

On to `CC[C@H](C)[C@H](NC(=O)[C@H](Cc1c[nH]c2ccccc12)NC(=O)[C@H](CSCCC[P+](C)(C)C)NC(=O)[C@H](Cc1c[nH]c2ccccc12)NC(=O)[C@H](Cc1c[nH]c2ccccc12)NC(=O)[C@H](CSCCC[P+](C)(C)C)NC(=O)[C@H](CSCCC[P+](C)(C)C)NC(=O)CCC1=[N+]2C(=Cc3c(C)cc(C)n3[B-]2(F)F)C=C1)C(=O)N[C@@H](CSCCC[P+](C)(C)C)C(=O)N[C@@H](Cc1c[nH]c2ccccc12)C(N)=O.O=C([O-])C(F)(F)F.O=C([O-])C(F)(F)F.O=C([O-])C(F)(F)F.O=C([O-])C(F)(F)F` ({BODIPY(FL)}-C(Propyl(3-PMe3+))C(Propyl(3-PMe3+))WWC(Propyl(3-PMe3+))WIC(Propyl(3-PMe3+))W-NH2), for which the outcome with MCF7 was Active. In addition, the figures for the Drug uptake result in [2] and in data set [3] were “Not Active” and “Active”, respectively.

For the compound `CC1=CC(C)=[N+]2C1=Cc1ccc(CCC(=O)N[C@@H](CSCCC[P+](C)(C)C)C(=O)N[C@@H](Cc3ccccc3)C(=O)N[C@@H](Cc3ccccc3)C(=O)N[C@@H](CSCCC[P+](C)(C)C)C(=O)N[C@@H](Cc3ccccc3)C(=O)N[C@@H](Cc3ccccc3)C(=O)N[C@@H](CSCCC[P+](C)(C)C)C(=O)N[C@@H](Cc3ccccc3)C(=O)N[C@@H](Cc3ccccc3)C(=O)N[C@@H](CSCCC[P+](C)(C)C)C(N)=O)n1[B-]2(F)F.O=C([O-])C(F)(F)F.O=C([O-])C(F)(F)F.O=C([O-])C(F)(F)F.O=C([O-])C(F)(F)F` ({BODIPY(FL)}-C(Propyl(3-PMe3+))FFC(Propyl(3-PMe3+))FFC(Propyl(3-PMe3+))FFC(Propyl(3-PMe3+))-NH2), the outcome with MCF7 was Active. Also, in data set [2], the Drug uptake entry was “Active”.

Broadly, the MIC is the least concentration at which growth counts as inhibited. A low value points to a more susceptible organism. As to H-KRWWKWIRW-NH2, the hemolysis at 1 h, 512 µM in data set [5] is 14.3%. In addition, the viability at 24 h, 512 µM in data set [6] came out at 0%. Moreover, in [7], the viability at 24 h, 256 µM came to 2%. Besides, the lowest concentration to inhibit growth in the data set on Escherichia coli (MIC) was 1.5 µM.
